Reference: ChEMBL document CHEMBL3098105, “7,7'-Diazaindirubin--a small molecule inhibitor of casein kinase 2 in vitro and in cells” (Bioorg Med Chem, 2014)

How the values were obtained:
[1] = target: CDK2/Cyclin A2 (Homo sapiens) (UniProt P24941+P20248); test: Inhibition of CDK2/CycA (unknown origin) assessed as residual activity at 1 uM relative to control; assay type: protein-complex assay
[2] = system: SK-MEL-28; test: Antiproliferative activity against human SK-MEL-28 cells after 3 days by sulforhodamine B assay; assay type: functional; settings: SK-MEL-28, 72 h
Procedure, shortened: (§1)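 Tested in the NCI 60 cell line panel. GI50 is the concentration giving 50% inhibition of cell growth, and values are the mean of two series of tests.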

[3] = target: Serine/threonine-protein kinase VRK2 (Homo sapiens) (UniProt Q86Y07); test: Inhibition of human VRK2 assessed as residual activity at 1 uM relative to control
[4] = system: A549; test: Antiproliferative activity against human A549 cells after 3 days by sulforhodamine B assay; assay type: functional; settings: A549, 72 h; procedure, shortened: as §1
[5] = system: RPMI-8226; test: Antiproliferative activity against human RPMI8226 cells after 3 days by sulforhodamine B assay; assay type: functional; settings: RPMI-8226, 72 h; procedure, shortened: as §1
[6] = system: MCF7; test: Cell cycle arrest in human MCF7 cells assessed as accumulation at G2/M phase at 1 uM after 24 hrs using propidium iodide staining by FACS analysis (reference value: 22.13%); assay type: functional
[7] = system: MCF7; test: Cell cycle arrest in human MCF7 cells assessed as accumulation at S phase at 1 uM after 24 hrs using propidium iodide staining by FACS analysis (reference value: 18.59%); assay type: functional
[8] = target: Serine/threonine-protein kinase MARK2 (Homo sapiens) (UniProt Q7KZI7); test: Inhibition of human PAR1Balpha assessed as residual activity at 1 uM relative to control
[9] = target: Serine/threonine-protein kinase PAK 5 (Homo sapiens) (UniProt Q9P286); test: Inhibition of human PAK5 assessed as residual activity at 1 uM relative to control
[10] = target: T1, Muscle, skeletal receptor tyrosine-protein kinase (Homo sapiens) (UniProt O15146); test: Inhibition of human MuSK assessed as residual activity at 1 uM relative to control
T1 sequence (whole entry): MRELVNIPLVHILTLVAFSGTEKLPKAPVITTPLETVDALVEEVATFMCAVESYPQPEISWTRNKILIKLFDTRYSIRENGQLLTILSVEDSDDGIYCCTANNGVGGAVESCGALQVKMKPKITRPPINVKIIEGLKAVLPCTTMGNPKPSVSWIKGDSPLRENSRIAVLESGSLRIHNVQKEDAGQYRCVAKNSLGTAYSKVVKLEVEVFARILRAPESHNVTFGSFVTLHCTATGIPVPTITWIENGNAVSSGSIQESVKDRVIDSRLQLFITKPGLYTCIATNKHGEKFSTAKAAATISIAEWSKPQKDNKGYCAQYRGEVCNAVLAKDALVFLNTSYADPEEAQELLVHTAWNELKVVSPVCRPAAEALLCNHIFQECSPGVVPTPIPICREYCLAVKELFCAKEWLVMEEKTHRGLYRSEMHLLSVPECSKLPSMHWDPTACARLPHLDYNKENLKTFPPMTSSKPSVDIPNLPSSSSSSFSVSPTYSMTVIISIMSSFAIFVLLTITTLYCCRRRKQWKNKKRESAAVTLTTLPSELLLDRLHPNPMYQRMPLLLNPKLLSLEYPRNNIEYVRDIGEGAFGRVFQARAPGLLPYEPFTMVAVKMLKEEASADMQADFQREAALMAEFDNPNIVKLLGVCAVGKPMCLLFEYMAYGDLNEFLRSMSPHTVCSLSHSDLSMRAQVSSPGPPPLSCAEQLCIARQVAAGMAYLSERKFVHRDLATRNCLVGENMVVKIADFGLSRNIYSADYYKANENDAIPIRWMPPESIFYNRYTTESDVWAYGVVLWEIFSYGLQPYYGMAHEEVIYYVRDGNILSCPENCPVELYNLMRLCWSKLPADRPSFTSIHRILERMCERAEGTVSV

[11] = target: Mitogen-activated protein kinase kinase kinase 9 (Homo sapiens) (UniProt P80192); test: Inhibition of human MLK1 assessed as residual activity at 1 uM relative to control
[12] = target: Interleukin-1 receptor-associated kinase 4 (Homo sapiens) (UniProt Q9NWZ3); test: Inhibition of human IRAK4 assessed as residual activity at 1 uM relative to control
[13] = target: Rhodopsin kinase GRK7 (Homo sapiens) (UniProt Q8WTQ7); test: Inhibition of human GRK7 assessed as residual activity at 1 uM relative to control
[14] = target: Fibroblast growth factor receptor 4 (Homo sapiens) (UniProt P22455); test: Inhibition of human FGFR4 assessed as residual activity at 1 uM relative to control
[15] = target: Ephrin type-B receptor 2 (Homo sapiens) (UniProt P29323); test: Inhibition of human EphB2 assessed as residual activity at 1 uM relative to control
[16] = target: Casein kinase I isoform delta (Homo sapiens) (UniProt P48730); test: Inhibition of human CK1d assessed as residual activity at 1 uM relative to control
[17] = target: Casein kinase I isoform gamma-2 (Homo sapiens) (UniProt P78368); test: Inhibition of human CK1gamma2 assessed as residual activity at 1 uM relative to control
[18] = target: CDK7/Cyclin H/MNAT1 (Homo sapiens) (UniProt P51946+P50613+P51948); test: Inhibition of human CDK7/cyclinH/MAT1 assessed as residual activity at 1 uM relative to control; assay type: protein-complex assay
[19] = target: Calcium/calmodulin-dependent protein kinase type 1D (Homo sapiens) (UniProt Q8IU85); test: Inhibition of human CaMK1delta assessed as residual activity at 1 uM relative to control
[20] = target: Calcium/calmodulin-dependent protein kinase type II subunit gamma (Homo sapiens) (UniProt Q13555); test: Inhibition of human CaMK2gamma assessed as residual activity at 1 uM relative to control
[21] = target: T2, Aurora kinase A (Homo sapiens) (UniProt O14965); test: Inhibition of human Aurora-A assessed as residual activity at 1 uM relative to control
T2 sequence (whole entry): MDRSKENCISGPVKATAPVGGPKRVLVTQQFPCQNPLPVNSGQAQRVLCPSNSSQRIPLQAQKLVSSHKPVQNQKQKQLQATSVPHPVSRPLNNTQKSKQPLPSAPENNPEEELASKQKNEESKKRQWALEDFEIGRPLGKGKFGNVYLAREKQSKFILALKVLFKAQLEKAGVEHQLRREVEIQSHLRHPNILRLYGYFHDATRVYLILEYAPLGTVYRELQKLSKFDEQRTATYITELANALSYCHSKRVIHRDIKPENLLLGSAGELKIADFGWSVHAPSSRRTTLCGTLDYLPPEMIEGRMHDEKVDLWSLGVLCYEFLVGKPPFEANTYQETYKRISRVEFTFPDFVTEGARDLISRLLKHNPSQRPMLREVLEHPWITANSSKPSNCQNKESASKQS

[22] = species on record: Homo sapiens; test: Inhibition of S6K (unknown origin) assessed as residual activity at 10 uM relative to control
[23] = target: Tyrosine-protein kinase ABL1 (Homo sapiens) (UniProt P00519); test: Inhibition of ABL1 (unknown origin) assessed as residual activity at 10 uM relative to control

Chain of Casein kinase I isoform delta (Homo sapiens) (P48730 whole entry, looked up, canonical isoform): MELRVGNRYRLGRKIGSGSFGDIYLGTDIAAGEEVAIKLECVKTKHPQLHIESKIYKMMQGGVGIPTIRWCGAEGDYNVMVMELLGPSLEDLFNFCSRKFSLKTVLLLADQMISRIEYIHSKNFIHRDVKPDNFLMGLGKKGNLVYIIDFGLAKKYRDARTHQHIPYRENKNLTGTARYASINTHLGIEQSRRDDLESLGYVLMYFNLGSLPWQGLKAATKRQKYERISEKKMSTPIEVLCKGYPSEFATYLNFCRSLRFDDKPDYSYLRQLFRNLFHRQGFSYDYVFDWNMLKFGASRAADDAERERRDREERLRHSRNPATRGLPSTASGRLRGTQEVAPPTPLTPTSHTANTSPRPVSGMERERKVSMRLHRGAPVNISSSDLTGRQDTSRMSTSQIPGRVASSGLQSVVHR
Chain of Calcium/calmodulin-dependent protein kinase type II subunit gamma (Homo sapiens) (Q13555 whole entry): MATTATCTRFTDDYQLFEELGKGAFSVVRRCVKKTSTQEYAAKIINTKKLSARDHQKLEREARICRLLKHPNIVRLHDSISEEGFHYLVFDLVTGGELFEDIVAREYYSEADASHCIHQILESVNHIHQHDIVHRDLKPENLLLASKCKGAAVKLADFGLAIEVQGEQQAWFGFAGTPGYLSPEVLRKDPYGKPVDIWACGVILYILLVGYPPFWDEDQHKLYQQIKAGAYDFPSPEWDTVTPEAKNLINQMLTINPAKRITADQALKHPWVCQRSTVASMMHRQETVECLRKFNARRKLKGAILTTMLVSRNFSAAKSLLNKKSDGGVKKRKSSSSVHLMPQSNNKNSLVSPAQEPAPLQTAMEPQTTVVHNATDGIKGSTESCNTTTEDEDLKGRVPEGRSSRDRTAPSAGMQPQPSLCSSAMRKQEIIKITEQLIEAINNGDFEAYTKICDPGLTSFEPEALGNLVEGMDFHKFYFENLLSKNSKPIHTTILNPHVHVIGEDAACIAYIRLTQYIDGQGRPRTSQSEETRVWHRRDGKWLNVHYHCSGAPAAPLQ
Chain of Rhodopsin kinase GRK7 (Homo sapiens) (Q8WTQ7 whole entry): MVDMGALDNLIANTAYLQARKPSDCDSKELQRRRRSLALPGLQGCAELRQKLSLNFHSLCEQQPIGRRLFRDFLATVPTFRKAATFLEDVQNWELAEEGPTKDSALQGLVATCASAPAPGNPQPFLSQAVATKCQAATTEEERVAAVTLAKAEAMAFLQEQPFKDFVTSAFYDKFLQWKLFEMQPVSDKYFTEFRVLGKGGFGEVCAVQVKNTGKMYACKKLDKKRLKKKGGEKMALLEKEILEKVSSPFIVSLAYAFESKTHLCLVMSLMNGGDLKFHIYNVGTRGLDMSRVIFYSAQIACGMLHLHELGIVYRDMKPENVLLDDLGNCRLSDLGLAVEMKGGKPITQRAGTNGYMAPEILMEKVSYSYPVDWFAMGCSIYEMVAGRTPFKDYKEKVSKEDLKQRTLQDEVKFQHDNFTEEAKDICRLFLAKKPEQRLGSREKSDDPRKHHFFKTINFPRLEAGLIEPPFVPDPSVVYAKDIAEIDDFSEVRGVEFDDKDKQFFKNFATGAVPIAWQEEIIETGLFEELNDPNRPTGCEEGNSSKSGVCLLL
Chain of Serine/threonine-protein kinase MARK2 (Homo sapiens) (Q7KZI7 whole entry): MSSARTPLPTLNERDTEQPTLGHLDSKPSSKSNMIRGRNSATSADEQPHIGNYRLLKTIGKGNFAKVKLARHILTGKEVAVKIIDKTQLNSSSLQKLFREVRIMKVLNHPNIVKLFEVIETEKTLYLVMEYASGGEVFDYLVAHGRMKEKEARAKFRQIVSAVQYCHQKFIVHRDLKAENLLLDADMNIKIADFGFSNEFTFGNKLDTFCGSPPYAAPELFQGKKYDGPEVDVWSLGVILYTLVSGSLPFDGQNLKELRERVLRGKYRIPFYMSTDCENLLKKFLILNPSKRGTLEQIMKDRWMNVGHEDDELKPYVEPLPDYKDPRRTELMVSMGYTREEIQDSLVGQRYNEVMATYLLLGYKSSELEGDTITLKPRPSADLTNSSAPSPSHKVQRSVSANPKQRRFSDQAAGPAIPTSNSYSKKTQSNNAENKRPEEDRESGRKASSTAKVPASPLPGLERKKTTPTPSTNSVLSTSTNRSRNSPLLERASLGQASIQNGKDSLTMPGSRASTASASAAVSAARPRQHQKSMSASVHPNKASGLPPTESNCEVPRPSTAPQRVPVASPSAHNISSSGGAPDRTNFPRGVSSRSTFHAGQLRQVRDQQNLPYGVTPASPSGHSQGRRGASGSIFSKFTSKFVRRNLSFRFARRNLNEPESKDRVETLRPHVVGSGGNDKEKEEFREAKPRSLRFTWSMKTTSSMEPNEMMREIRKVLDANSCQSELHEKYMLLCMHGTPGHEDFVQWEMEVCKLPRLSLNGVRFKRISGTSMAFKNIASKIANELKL
Chain of Calcium/calmodulin-dependent protein kinase type 1D (Homo sapiens) (Q8IU85 whole entry, looked up): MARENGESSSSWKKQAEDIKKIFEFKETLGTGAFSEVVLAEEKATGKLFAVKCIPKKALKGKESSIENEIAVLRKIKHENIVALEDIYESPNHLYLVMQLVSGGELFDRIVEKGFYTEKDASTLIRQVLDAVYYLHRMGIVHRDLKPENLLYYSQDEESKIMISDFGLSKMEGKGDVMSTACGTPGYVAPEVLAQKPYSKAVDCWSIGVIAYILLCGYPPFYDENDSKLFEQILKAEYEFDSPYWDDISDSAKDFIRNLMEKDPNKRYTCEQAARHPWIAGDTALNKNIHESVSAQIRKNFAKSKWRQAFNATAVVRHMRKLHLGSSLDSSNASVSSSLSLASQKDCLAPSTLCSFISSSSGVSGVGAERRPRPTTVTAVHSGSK
Chain of Fibroblast growth factor receptor 4 (Homo sapiens) (P22455 22-802 limits assumed): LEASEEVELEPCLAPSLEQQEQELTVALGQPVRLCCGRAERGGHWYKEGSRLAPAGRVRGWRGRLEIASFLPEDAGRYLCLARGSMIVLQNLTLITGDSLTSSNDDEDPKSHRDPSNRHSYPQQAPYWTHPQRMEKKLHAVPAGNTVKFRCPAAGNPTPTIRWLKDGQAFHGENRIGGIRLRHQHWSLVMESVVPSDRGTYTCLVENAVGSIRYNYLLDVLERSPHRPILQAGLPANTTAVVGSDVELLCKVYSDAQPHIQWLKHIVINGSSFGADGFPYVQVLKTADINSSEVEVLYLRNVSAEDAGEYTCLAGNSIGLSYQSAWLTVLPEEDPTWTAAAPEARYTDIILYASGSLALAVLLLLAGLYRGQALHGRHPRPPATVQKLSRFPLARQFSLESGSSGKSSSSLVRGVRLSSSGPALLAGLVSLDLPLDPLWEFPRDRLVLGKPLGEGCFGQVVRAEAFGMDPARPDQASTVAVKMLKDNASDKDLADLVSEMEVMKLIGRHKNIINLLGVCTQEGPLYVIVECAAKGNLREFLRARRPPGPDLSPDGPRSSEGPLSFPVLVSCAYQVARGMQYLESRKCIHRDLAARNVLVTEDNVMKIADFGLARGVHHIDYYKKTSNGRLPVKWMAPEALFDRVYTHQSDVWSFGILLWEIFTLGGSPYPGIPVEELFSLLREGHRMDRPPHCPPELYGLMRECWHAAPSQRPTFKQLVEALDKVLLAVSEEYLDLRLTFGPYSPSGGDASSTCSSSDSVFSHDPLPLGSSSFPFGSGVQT
Chain of Serine/threonine-protein kinase VRK2 (Homo sapiens) (Q86Y07 whole entry): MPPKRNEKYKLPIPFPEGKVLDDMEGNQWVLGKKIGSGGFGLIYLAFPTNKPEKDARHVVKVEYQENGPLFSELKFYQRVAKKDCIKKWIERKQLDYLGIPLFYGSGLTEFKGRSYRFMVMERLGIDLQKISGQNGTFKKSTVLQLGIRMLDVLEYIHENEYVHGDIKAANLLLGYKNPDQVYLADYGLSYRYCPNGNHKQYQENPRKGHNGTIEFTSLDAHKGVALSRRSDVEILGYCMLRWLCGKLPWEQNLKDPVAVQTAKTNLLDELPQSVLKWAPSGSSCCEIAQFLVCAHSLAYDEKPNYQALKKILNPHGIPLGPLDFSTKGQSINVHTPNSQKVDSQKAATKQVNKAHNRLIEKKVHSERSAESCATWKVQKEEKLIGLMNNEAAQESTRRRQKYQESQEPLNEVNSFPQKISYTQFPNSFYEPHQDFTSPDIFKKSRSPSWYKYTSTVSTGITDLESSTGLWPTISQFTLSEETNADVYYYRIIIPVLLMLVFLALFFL
Chain of Interleukin-1 receptor-associated kinase 4 (Homo sapiens) (Q9NWZ3 whole entry): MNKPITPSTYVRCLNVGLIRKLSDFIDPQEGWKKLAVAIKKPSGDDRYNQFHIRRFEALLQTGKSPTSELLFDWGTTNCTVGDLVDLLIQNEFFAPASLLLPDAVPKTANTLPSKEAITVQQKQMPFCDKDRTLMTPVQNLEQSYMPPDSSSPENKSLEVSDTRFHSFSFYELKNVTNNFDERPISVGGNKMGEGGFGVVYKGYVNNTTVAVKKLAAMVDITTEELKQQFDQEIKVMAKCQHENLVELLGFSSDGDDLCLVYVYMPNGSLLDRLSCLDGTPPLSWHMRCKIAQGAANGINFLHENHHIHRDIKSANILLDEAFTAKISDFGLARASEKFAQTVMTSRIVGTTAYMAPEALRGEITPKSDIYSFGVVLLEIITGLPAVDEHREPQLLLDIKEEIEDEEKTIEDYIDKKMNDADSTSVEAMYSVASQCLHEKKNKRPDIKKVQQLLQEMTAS
Chain of Casein kinase I isoform gamma-2 (Homo sapiens) (P78368 whole entry, looked up, canonical isoform): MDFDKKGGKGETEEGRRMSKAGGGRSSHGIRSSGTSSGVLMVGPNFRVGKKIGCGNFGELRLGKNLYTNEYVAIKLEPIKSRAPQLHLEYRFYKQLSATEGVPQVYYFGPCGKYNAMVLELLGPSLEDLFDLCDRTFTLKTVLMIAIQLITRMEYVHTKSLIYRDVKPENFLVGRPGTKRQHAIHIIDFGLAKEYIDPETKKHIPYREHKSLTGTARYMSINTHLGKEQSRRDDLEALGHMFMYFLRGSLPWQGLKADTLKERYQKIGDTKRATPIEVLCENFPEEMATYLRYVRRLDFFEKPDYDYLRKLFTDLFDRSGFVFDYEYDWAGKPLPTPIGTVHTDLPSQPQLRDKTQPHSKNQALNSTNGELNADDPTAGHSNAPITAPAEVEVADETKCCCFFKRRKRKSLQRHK

- Activity [1]: 116%
- GI50 [2]: 2830 nM
- Activity [3]: 110%
- GI50 [4]: 236 nM
- GI50 [5]: 2120 nM
- Activity [8]: 53%
- Activity [9]: 61%
- Activity [10]: 134%
- Activity [11]: 61%
- Activity [12]: 93%
- Activity [13]: 96%
- Activity [14]: 108%
- Activity [15]: 127%
- Activity [16]: 68%
- Activity [17]: 114%
- Activity [18]: 76%
- Activity [19]: 70%
- Activity [20]: 103%
- Activity [21]: 60%
- Activity [22]: 99%
- Activity [23]: 92%
SMILES: O=C1Nc2ncccc2/C1=C1/Nc2ncccc2C1=O
- Activity [6]: 22.63%
- Activity [7]: 12.87%
